Measured values taken from publication PMC2172688 (The Journal of Cell Biology, 2003).

How the values were obtained:
[1] = target: T1, Tsg101 UEV domain (Homo sapiens, UniProt Q99816); experiment: BIAcore biosensor binding of Tsg101 UEV to immobilized GST–peptide fusions; conditions: relative to HIV-1 PTAP peptide
T1 sequence (Q99816 2-145 limits assumed): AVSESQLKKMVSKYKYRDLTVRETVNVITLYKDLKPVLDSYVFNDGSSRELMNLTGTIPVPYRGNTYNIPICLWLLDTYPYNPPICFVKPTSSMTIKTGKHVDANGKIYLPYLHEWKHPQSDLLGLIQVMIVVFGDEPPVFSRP
How it was run: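 Purified recombinant Tsg101 UEV domain was flowed over immobilized GST fusions of 10-amino-acid peptides spanning the central P(S/T)AP motifs of HIV-1 NL4–3 Gag, Tsg101 and Hrs. A mutant Gag PTAP peptide served as negative control. Binding was recorded at a range of UEV concentrations, and binding isotherms were plotted against concentration.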

[2] = target: GST fusion of a 10-amino acid peptide spanning the PSAP motif of human Hrs (human); experiment: SPR
[3] = target: GST fusion of a 10-amino acid peptide spanning the PTAP motif of HIV-1 NL4-3 Gag (HIV-1 NL4-3); experiment: SPR
[4] = target: GST fusion of a 10-amino acid peptide spanning the PTAP motif of human Tsg101 (human); experiment: SPR
[5] = target: T2, Tsg101–Gal4p binding domain fusion, full-length wild-type Tsg101 (human, UniProt Q99816 1-390); experiment: two-hybrid
T2 sequence (looked up): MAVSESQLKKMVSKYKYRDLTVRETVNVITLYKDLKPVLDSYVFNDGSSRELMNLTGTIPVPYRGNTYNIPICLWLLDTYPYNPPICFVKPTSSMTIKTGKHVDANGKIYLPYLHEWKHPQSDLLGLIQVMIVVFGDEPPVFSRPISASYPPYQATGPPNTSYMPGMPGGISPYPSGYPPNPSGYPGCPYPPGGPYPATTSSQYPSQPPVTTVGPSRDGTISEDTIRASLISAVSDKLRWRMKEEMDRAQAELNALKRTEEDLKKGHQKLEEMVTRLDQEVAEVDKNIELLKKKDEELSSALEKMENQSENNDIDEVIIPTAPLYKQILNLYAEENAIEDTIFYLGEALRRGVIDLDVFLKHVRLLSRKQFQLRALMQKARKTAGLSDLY

SPTPSAPVPL [Hrs SPTPSAPVPL] was tested, and the “binding affinity weaker than Tsg101 UEV binding to the HIV-1 PTAP peptide” value [1] was “sevenfold”.

“Tsg101 UEV domain (NH2-terminal ubiquitin E2 variant domain of Tsg101) (from UniProt Q99816 2-145) (domain or fragment)” showed a fold weaker binding affinity than for the HIV-1 PTAP peptide [2] of 7 fold, a Kd [3] of 21 µM and a fold weaker binding affinity than for the HIV-1 PTAP peptide [4] of 4 fold.

For VIIPTAPLYK [Tsg101 VIIPTAPLYK], the “binding affinity weaker than Tsg101 UEV binding to the HIV-1 PTAP peptide” value [1] was “fourfold”.

B1: Hrs^ΔPSAP, Gal4p activation domain fusion (alanine substitution of the Hrs 348PSAP351 sequence) (natural protein, human, UniProt O14964 1-777, looked up)
chain: MGRGSGTFERLLDKATSQLLLETDWESILQICDLIRQGDTQAKYAVNSIKKKVNDKNPHVALYALEVMESVVKNCGQTVHDEVANKQTMEELKDLLKRQVEVNVRNKILYLIQAWAHAFRNEPKYKVVQDTYQIMKVEGHVFPEFKESDAMFAAERAPDWVDAEECHRCRVQFGVMTRKHHCRACGQIFCGKCSSKYSTIPKFGIEKEVRVCEPCYEQLNRKAEGKATSTTELPPEYLTSPLSQQSQLPPKRDETALQEEEELQLALALSQSEAEEKERLRQKSTYTSYPKAEPMPSASSAPPASSLYSSPVNSSAPLAEDIDPELARYLNRNYWEKKQEEARKSPTAAAAVPLTEPAAQPGEGHAAPTNVVENPLPETDSQPIPPSGGPFSEPQFHNGESEESHEQFLKALQNAVTTFVNRMKSNHMRGRSITNDSAVLSLFQSINGMHPQLLELLNQLDERRLYYEGLQDKLAQIRDARGALSALREEHREKLRRAAEEAERQRQIQLAQKLEIMRQKKQEYLEVQRQLAIQRLQEQEKERQMRLEQQKQTVQMRAQMPAFPLPYAQLQAMPAAGGVLYQPSGPASFPSTFSPAGSVEGSPMHGVYMSQPAPAAGPYPSMPSTAADPSMVSAYMYPAGATGAQAAPQAQAGPTASPAYSSYQPTPTAGYQNVASQAPQSLPAISQPPQSSTMGYMGSQSVSMGYQPYNMQNLMTTLPSQDASLPPQQPYIAGQQPMYQQMAPSGGPPQQQPPVAQQPQAQGPPAQGSEAQLISFD
For B1, the “fold reduction of binding against wild-type Hrs” value [5] was about 2 fold.
